How the values were obtained:
Rattus norvegicus = species on record: Rattus norvegicus; assay: Cyclic AMP accumulation in Rat brain cerebral cortical slices by the compound, activity expressed as % conversion; type: functional
How it was run: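 Rat cerebral cortical slices were used for cAMP accumulation. cAMP was isolated by double-column chromatography. Values are means of two experiments, each run in duplicate.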

[1] = biological target: T1, GABA-A receptor; anion channel (Rattus norvegicus) (UniProt O09028+P15431+P18506+P18508+P19969+P20236+P23574+P23576+P28471+P28473+P30191+P62813+P63079+P63138+Q91ZM7+Q9ES14); assay: Displacement of [35S]TBPS from GABA-A receptor of rat brain membranes; type: cell membranes; set-up: concentration or dose not given beside the values; conditions: Membrane
How it was run: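 [35S]TBPS binding assay with nonspecific binding defined by 10 µM unlabelled TBPS. Values are means of two experiments, each in duplicate.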

[2] = biological target: T1, GABA-A receptor; anion channel (Rattus norvegicus); conditions: Brain, Brain membranes
[3] = biological target: T1, GABA-A receptor; anion channel (Rattus norvegicus); assay: Displacement of [3H]diazepam binding in rat brain membranes; type: cell membranes; set-up: unit not given here
How it was run: (§1)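 [3H]Diazepam binding, alone and GABA-activated, was measured in brain membranes. Nonspecific binding was taken with 1 µM unlabelled diazepam. Values are means of two experiments, each in duplicate.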

[4] = biological target: GABA B receptor (Rattus norvegicus) (UniProt Q9Z0U4+O88871); assay: Displacement of [3H]-GABA from Gamma-aminobutyric acid type B receptor in rat brain membranes; type: cell membranes; set-up: concentration or dose not given beside the values
How it was run: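 GABA-B binding: rat brain membranes were incubated with [3H]GABA plus 40 µM isoguvacine to block GABA-A sites. Nonspecific binding was defined with 100 µM baclofen. Values are means of three experiments, each in duplicate; standard errors were below 20%.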

[5] = biological target: T1, GABA-A receptor; anion channel (Rattus norvegicus); assay: Displacement of [3H]-GABA from Gamma-aminobutyric acid A receptor in rat brain membranes; type: cell membranes; set-up: concentration or dose not given beside the values
How it was run: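 GABA-A binding used [3H]GABA as ligand, with nonspecific binding taken in 1 mM unlabelled GABA. Values are means of three experiments, each in duplicate; standard error of the means was below 10%.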

[6] = biological target: T1, GABA-A receptor; anion channel (Rattus norvegicus); conditions: Brain, Brain membranes; remark: listed apart in the source
Mus musculus [7] = assay: Convulsant effect on ICV administration in mice at 100 ug; type: functional
How it was run: (§2)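 Mice under halothane anaesthesia got a 4 µL injection into the left ventricle at 25, 50 or 100 µg, with saline controls. Mice sat in a 1-L beaker and were watched for seizures from 2 min after injection, and for behaviour over 40 min. A seizure counted when tonic-clonic convulsions occurred and the mouse fell on its flank. Read-out: mice convulsing/mice tested, and seizure duration in min (mean ± SEM).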

Mus musculus [8] = assay: Convulsant effect on ICV administration in mice at 50 ug; type: functional; how it was run: as §2
Mus musculus [9] = assay: Convulsant effect on ICV administration in mice at 100microg, 5/5 mice affected; type: functional; how it was run: as §2
Mus musculus [10] = assay: Convulsant effect on ICV administration in mice at 25microg, 0/5 mice affected; type: functional; how it was run: as §2
Mus musculus [11] = assay: Convulsant effect on ICV administration in mice at 50microg, 5/5 mice affected; type: functional; how it was run: as §2
Mus musculus [12] = species on record: Mus musculus; assay: Reversal of convulsant effect by Diazepam pretreatment at 100 ug ICV dose, 5/5 mice affected; type: functional
Mus musculus [13] = assay: Reversal of convulsant effect by Diazepam pretreatment (10 mg/kg) at 100 ug ICV dose, 0/5 mice affected; type: functional
Mus musculus [14] = assay: Reversal of convulsant effect by Diazepam pretreatment (2 mg/kg) at 100 ug ICV dose, 5/5 mice affected; type: functional
Mus musculus [15] = assay: Reversal of convulsant effect by Diazepam pretreatment (5 mg/kg) at 100 ug ICV dose, 4/4 mice affected; type: functional
[16] = biological target: T1, GABA-A receptor; anion channel (Rattus norvegicus); assay: Displacement of GABA activated [3H]diazepam binding in rat brain membranes; type: cell membranes; how it was run: as §1
[17] = biological target: GABA transporter (Rattus norvegicus) (UniProt P31647+P23978+P31646+P48056); assay: Inhibition of [3H]GABA uptake from rat brain membranes; type: functional, cell membranes; conditions: Membrane, concentration not given here
Sequence of GABA transporter (Rattus norvegicus) (P31646 whole entry, looked up): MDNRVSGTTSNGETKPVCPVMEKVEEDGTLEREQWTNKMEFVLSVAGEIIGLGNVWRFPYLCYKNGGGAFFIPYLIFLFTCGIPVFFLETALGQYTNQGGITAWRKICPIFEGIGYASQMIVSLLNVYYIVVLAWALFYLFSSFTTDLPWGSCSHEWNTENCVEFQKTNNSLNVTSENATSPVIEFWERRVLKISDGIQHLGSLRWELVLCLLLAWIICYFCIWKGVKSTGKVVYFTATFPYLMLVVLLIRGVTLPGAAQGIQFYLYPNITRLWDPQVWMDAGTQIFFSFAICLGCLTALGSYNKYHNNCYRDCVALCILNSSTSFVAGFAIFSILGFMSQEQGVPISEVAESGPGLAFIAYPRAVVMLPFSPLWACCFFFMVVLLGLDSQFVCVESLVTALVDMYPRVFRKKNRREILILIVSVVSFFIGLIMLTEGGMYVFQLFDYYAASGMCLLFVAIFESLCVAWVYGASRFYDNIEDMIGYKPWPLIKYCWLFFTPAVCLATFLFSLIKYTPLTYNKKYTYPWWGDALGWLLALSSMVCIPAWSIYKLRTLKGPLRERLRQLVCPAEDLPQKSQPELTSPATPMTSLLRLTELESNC
Sequence of GABA transporter (Rattus norvegicus) (P31647 whole entry, looked up): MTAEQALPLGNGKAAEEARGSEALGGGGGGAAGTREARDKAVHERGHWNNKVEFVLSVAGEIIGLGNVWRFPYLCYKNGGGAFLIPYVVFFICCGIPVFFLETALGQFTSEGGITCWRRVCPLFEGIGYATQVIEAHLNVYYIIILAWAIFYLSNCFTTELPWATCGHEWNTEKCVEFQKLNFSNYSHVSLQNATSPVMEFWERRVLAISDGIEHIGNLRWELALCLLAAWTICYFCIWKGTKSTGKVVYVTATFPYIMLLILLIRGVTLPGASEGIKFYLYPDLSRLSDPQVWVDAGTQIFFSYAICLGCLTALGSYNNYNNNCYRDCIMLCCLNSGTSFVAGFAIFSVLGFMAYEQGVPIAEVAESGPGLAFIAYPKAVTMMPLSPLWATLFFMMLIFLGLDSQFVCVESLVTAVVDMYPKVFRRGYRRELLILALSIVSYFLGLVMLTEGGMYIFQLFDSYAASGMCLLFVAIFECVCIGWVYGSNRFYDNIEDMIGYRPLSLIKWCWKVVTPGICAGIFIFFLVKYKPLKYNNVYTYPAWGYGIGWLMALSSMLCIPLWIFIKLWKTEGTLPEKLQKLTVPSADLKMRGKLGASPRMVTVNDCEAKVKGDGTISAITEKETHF
Sequence of GABA transporter (Rattus norvegicus) (P48056 whole entry, looked up): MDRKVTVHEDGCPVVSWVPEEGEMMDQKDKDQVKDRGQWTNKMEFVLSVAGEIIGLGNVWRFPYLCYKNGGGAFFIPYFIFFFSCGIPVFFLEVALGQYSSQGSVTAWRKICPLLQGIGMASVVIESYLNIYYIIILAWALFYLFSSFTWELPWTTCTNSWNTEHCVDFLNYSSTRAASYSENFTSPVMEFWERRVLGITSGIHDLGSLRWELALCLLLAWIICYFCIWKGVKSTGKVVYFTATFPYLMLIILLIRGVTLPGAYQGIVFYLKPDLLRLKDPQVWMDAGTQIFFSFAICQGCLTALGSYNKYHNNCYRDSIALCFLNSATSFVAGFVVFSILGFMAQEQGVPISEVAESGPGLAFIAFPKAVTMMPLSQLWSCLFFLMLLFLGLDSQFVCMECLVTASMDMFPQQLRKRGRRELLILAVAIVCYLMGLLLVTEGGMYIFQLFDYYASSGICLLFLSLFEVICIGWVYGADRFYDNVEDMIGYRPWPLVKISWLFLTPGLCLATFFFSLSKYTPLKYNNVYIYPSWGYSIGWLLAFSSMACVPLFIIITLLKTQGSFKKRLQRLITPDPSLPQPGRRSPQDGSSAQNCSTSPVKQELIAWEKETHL
How it was run: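 High-affinity [3H]GABA uptake was measured into rat brain synaptosomes. Values are means of two experiments.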

[18] = biological target: T1, GABA-A receptor; anion channel (Rattus norvegicus); assay: Displacement of GABA activated [3H]diazepam binding in rat brain membranes at 100 uM; type: cell membranes; how it was run: as §1
[19] = biological target: T1, GABA-A receptor; anion channel (Rattus norvegicus); assay: Displacement of [3H]diazepam binding to rat brain membranes at 100 uM concentration; type: cell membranes; conditions: Membrane; how it was run: as §1
Mus musculus [20] = assay: Convulsant effect on ICV administration in mice at 50microg, 1/6 mice affected; type: functional; how it was run: as §2
Mus musculus [21] = assay: Reversal of convulsant effect by Diazepam pretreatment (10 mg/kg) at 100 ug ICV dose, 0/6 mice affected; type: functional
Mus musculus [22] = assay: Reversal of convulsant effect by Diazepam pretreatment (2 mg/kg) at 100 ug ICV dose, 4/4 mice affected; type: functional
Mus musculus [23] = assay: Reversal of convulsant effect by Diazepam pretreatment (5 mg/kg) at 100 ug ICV dose, 5/5 mice affected; type: functional

## CC(C)NCC(O)c1ccc(O)c(O)c1.NCC(CC(=O)O)c1ccc(Cl)cc1.O=C(O)C1CCCC2NCCCC21 (stereo not given)
Rattus norvegicus
  Conversion: 2.65%

## CC(C)NCC(O)c1ccc(O)c(O)c1.O=C(O)C1CCCC2NCCCC21 (stereo not given)
Rattus norvegicus
  Conversion: 0.84%

## CC(C)NCC(O)c1ccc(O)c(O)c1.NCC(CC(=O)O)c1ccc(Cl)cc1 (stereo not given)
Rattus norvegicus
  Conversion: 2.56%

## C=C(C)[C@@H]1[C@H]2OC(=O)[C@@H]1[C@]1(O)C[C@H]3O[C@]34C(=O)O[C@H]2[C@]14C
[1]
  Displacement: 90%

## CC(C)NCC(O)c1ccc(O)c(O)c1.O=C(O)[C@@H]1CCCC2NCCCC21 (stereo not given)
[2]
  Binding affinity (spec bound mg-1): 0.91

## CN1C(=O)CN=C(c2ccccc2)c2cc(Cl)ccc21
[3]
  Binding affinity (spec bound mg-1): 29.3

## NCCCC(=O)O
[4]
  Displacement: 100%
[5]
  Displacement: 100%
[6]
  Binding affinity (spec bound mg-1): 55.4

## O=C(O)[C@@H]1CCCC2NCCCC21 (stereo in doubt; 3) [listing 1 of 2 here]
Mus musculus [7]
  Duration of seizure: 26.5 min
Mus musculus [8]
  Duration of seizure: 9.5 min
Mus musculus [9]
  Tonic-clonic seizure: 5
Mus musculus [10]
  Tonic-clonic seizure: 0
Mus musculus [11]
  Tonic-clonic seizure: 5
Mus musculus [12]
  Tonic-clonic seizure: 5
Mus musculus [13]
  Tonic-clonic seizure: 0
Mus musculus [14]
  Tonic-clonic seizure: 5
Mus musculus [15]
  Tonic-clonic seizure: 4

## O=C(O)[C@@H]1CCCC2NCCCC21 (stereo in doubt; 3) [listing 2 of 2 here]
[4]
  Displacement: < 10%
[1]
  Displacement: < 5%
[5]
  Displacement: < 10%
[16]
  Binding affinity (spec bound mg-1): 59.1
[3]
  Binding affinity (spec bound mg-1): 28.8
[17]
  inhibition: < 5%

## CC(C)NCC(O)c1ccc(O)c(O)c1.NCC(CC(=O)O)c1ccc(Cl)cc1.O=C(O)[C@@H]1CCCC2NCCCC21 (stereo in doubt; form 1)
Rattus norvegicus
  Conversion: 2.59%

## O=C(O)[C@@H]1CCCC2NCCCC21 (stereo in doubt; form 1)
[4]
  Displacement: < 10%
[1]
  Displacement: < 5%
[5]
  Displacement: < 10%
[18]
  Binding affinity (spec bound mg-1): 55.3
[19]
  Binding affinity (spec bound mg-1): 31.9
[17]
  inhibition: < 5%

## CC(C)NCC(O)c1ccc(O)c(O)c1.O=C(O)[C@@H]1CCCC2NCCCC21 (stereo in doubt; form 2)
Rattus norvegicus
  Conversion: 0.86%

## O=C(O)[C@@H]1CCCC2NCCCC21 (stereo in doubt; form 2)
[4]
  Displacement: < 10%
[1]
  Displacement: < 5%
[5]
  Displacement: < 10%
[16]
  Binding affinity (spec bound mg-1): 59.4
[3]
  Binding affinity (spec bound mg-1): 32
[17]
  inhibition: 15%

## CC(C)NCC(O)c1ccc(O)c(O)c1.NCC(CC(=O)O)c1ccc(Cl)cc1.O=C(O)[C@@H]1CCCC2NCCCC21 (stereo in doubt; form 3)
Rattus norvegicus
  Conversion: 2.81%

## CC(C)NCC(O)c1ccc(O)c(O)c1.NCC(CC(=O)O)c1ccc(Cl)cc1.O=C(O)[C@@H]1CCCC2NCCCC21 (stereo in doubt; form 4)
Rattus norvegicus
  Conversion: 2.63%

## CC(C)NCC(O)c1ccc(O)c(O)c1.O=C(O)[C@@H]1CCCC2NCCCC21 (stereo in doubt; form 5)
Rattus norvegicus
  Conversion: 0.8%

## O=C(O)C1CCCC2NCCCC21 (trans isomer)
[4]
  Displacement: 38%
[1]
  Displacement: < 5%
[5]
  Displacement: 43%
[16]
  Binding affinity (spec bound mg-1): 65.5
[3]
  Binding affinity (spec bound mg-1): 35
Mus musculus [7]
  Duration of seizure: 11.7 min
Mus musculus [8]
  Duration of seizure: 0.8 min
Mus musculus [9]
  Tonic-clonic seizure: 5
Mus musculus [10]
  Tonic-clonic seizure: 0
Mus musculus [20]
  Tonic-clonic seizure: 1
Mus musculus [12]
  Tonic-clonic seizure: 5
Mus musculus [21]
  Tonic-clonic seizure: 0
Mus musculus [22]
  Tonic-clonic seizure: 4
Mus musculus [23]
  Tonic-clonic seizure: 5
[17]
  inhibition: < 5%

## NCC(CC(=O)O)c1ccc(Cl)cc1 (stereo not given) [BACLOFEN]
[4]
  Displacement: 100%
[5]
  Displacement: 15%
Rattus norvegicus
  Conversion: 0.2%

## CC(C)NCC(O)c1ccc(O)c(O)c1 (stereo not given) [ISOPROTERENOL]
Rattus norvegicus
  Conversion: 0.84%
